Screens as filed in PubChem.
T cell modulator: modulators of CD8 T cell-vesicle binding, primary screen, mouse 2C CD8+ T cells, flow cytometry. AID 2052, 2009. 330,000 tested, 0.068% active. response (vesicle binding), % at 7 µM. 2C CD8+ T cell-vesicle binding; stronger effect = lower value;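 active = response, share of CD8 T cells binding vesicles, and their 90th percentile fluorescence all below set limits, cut at about 80% in these data, passing the limit was not always enough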;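 also: values below 100% mean blocked vesicle binding to the CD8+ T cells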
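Read-out – percent CD8+ FL2 mean versus row control · System – murine 2C transgenic CD8+ T lymphocytes · Times – 1.5 h cell–vesicle binding at 37 °C, then 20 min icy labelling · Control set – naked vesicles low, QL9 vesicles with vehicle high · Detection – cytometric PE anti-B7-1 and Alexa647 anti-CD8 signals after 1% paraformaldehyde fixation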
Casp6 inh: human caspase-6 inhibitors, primary screen, biochemical, VEID-R110 fluorescence, single point, set 2; 350,000 tested, 0.53% active; purified caspase-6, Z-VEID-R110 cleavage fluorescence; inhibition, % at 12.5 µM;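 active = mean inhibition across replicates at least about 35%, with every replicate also reaching that limit, limit read from the data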;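 also: 0% = median of neutral control wells and 100% = no fluorescence left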
Target sequence (P55212 24-179 limits assumed): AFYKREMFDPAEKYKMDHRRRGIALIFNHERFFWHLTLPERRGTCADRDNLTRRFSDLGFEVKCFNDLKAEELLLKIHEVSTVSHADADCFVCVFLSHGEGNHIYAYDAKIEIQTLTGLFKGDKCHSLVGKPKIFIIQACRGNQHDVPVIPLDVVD
Target sequence (P55212 194-293 limits assumed): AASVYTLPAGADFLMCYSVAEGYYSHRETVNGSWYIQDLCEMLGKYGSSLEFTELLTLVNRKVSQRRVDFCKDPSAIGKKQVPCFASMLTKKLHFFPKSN
Vif imaging: HIV Vif self-association inhibitors, primary screen, imaging, HEK293T, single point. HEK293T cells, Vif self-association by quenched fluorescence, 24 h. inhibition, % at 7.49 µM. 340,000 tested, 0.35% active; in the data active = inhibition above about 50%, passing the limit was not always enough
Myeloid diff MLP: induction of myeloid progenitor differentiation, primary screen, cell-based, flow cytometry, MLPCN library; ER-HoxA9 myeloid progenitors, lysozyme-GFP differentiation; calls only at 10 µM; 360,000 tested, 1% active; AID 624256, 2012;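 active = normalized GFP-positive differentiation at or above the plate's own cutoff, the solvent-only control mean plus 3 SD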;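 also: cells exposed to compound for four days before flow analysis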
Myeloid diff: inducers of myeloid progenitor differentiation, confirmation, cell-based, GFP/Mac1 flow cytometry, cherry pick 01. 2,300 tested, 2% active. shares compounds with Myeloid diff MLP. ER-HoxA9 myeloid progenitors, GFP/Mac1 double-positive flow. calls only;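 active = share of green or green-and-red cells above 9 and 9% in run 1 or 4 and 3% in run 2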
GFP autofluor: flagged as fluorescent in myeloid differentiation counter-screen; 2,300 tested, 7.4% active; fluorescence response, % (test concentration not listed); ER-HoxA9 myeloid progenitors, no estrogen, GFP autofluorescence flow cytometry; vehicle wells 0%, positive control 100%; shares compounds with Myeloid diff MLP;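 active = over 5% cells positive for green fluorescent reporter, or over 2% positive for both it and APC stain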;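 also: range taken on the double positive population between DMSO and positive control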
* hit, by the source's call; i = inactive; ? = inconclusive; · = no result given; + = active, no number. Only some compounds are listed: those with a hit (about 1.4% of all), similar ones and a draw of the others.

SMILES	T cell modulator	Casp6 inh	Vif imaging	Myeloid diff MLP	Myeloid diff	GFP autofluor
Cc1cc(=O)[nH]c(SCCOc2cccc(C(F)(F)F)c2)n1	i	-1.5	0.6	·	i	3.4
O=[N+]([O-])c1cccc(-c2nc(-c3ccncc3)no2)c1	219.3	·	-12.7	+	i	2.5
O=C(CSc1oc(-c2ccccc2)nc1S(=O)(=O)c1ccc(F)cc1)NCC1CCCO1 (centres undefined)	437.7	·	-1.3	i	i	0.3
O=S(=O)(/C=C/c1ccccc1)Nc1ccc(N2CCOCC2)cc1	307.0	·	4.4	i	·	·
CCCNC(=O)N1CC2(CCN(Cc3cccnc3)CC2)c2c(n(C)c3cc(OC)ccc23)[C@@H]1CO	·	-1.0	·	·	·	·
CO[C@H]1CN(C)C(=O)c2cc(C#N)ccc2OCC[C@@H]2CC[C@@H](OC)[C@@H](CN(C)C(=O)[C@@H]1C)O2	·	2.7	·	·	·	·
COc1cccc(CNC(=O)C[C@@H]2CC[C@@H](NC(C)=O)[C@@H](CO)O2)c1	·	3.5	·	·	·	·
Cc1ccc(-c2cc(C(=O)NN=C3CCCC3)c3ccccc3n2)cc1	169.5	·	6.6	i	i	0.0
Cc1ccc(C(=O)N/N=C\c2cccc(OC(=O)c3cccc(F)c3)c2)cn1	462.5	2.7	32.6	?	·	·
COc1ccc(CN(C(=O)c2ccco2)c2ccc(C)c(C)c2)cc1	421.0	4.3	-10.6	+	i	0.0
C[C@H](N)C(=O)N1CCC(C(=O)N[C@@H](Cc2ccccc2)C(=O)Nc2ccc(F)cc2)CC1	190.0	-1.2	3.3	i	i	0.0
CN1c2ccc(C3=CCCCC3)cc2[C@@H]2[C@@H](CCN2C(=O)C2CC2)[C@H]1CO	·	1.9	·	·	·	·
C[C@@H](NC(=O)C[C@@H]1C=C[C@@H](NC(=O)C2CCC2)[C@@H](CO)O1)c1ccccc1	·	-0.3	·	·	·	·
CC(=O)Nc1c(O)nc(SCC(=O)Nc2nnc(CC(C)C)s2)[nH]c1=O	312.2	·	28.7	i	·	·
O=C1c2cc(CO)cc(O)c2C(=O)c2c(O[C@@H]3OC(CO)[C@@H](O)[C@@H](O)[C@@H]3O)cccc21 (some centres undefined)	463.8	9.9	-0.3	i	·	·
O=C(C[C@H]1CC[C@H]2[C@@H](COC[C@@H](O)CN2Cc2ccc(Oc3ccccc3)cc2)O1)N1CCCCC1	·	-0.2	·	·	·	·
CC(C)CNC(=O)c1ccccc1SCC(=O)NC12CC3CC(CC(C3)C1)C2	273.8	·	-7.6	+	i	3.8
COc1cccc(Cn2cnc3c(N)c(C)c(C)cc32)c1	304.7	-2.0	0.0	i	i	0.0
CCOC(=O)c1cc(-c2ccccc2)sc1NC(=O)COC(=O)c1ccc(Cl)c(S(N)(=O)=O)c1	247.3	·	4.2	i	·	·
COCC(=O)Nc1ccc2c(c1)OC[C@H](C)N(CCC(F)(F)F)C[C@H](C)[C@@H](OC)CN(C)C2=O	·	0.3	·	·	·	·
CCOC(=O)c1cc(C(=O)OCC)c2cccc(C)n2c1=O	190.9	·	2.8	+	i	0.3
Cc1nc2nc(-c3ccccc3)[nH]n2c(=O)c1C	253.0	-0.6	·	i	i	0.5
Cc1nnc(SCc2nc3ccccc3s2)n1-c1ccccc1	479.7	·	-6.0	i	·	·
O=c1c2ccccc2c(/C=N/NS(=O)(=O)c2ccccc2)c(O)n1-c1ccccn1	214.6	5.6	0.2	i	i	0.0
COc1cc(NCC(=O)Nc2cccc(S(=O)(=O)N3CCCCC3)c2)cc(OC)c1OC	203.7	-2.1	-8.9	+	i	0.8
CCC(=O)N(C)C[C@@H]1Oc2cc(C#CCC3CCCC3)ccc2S(=O)(=O)N([C@@H](C)CO)C[C@H]1C	·	-3.9	·	·	·	·
CCOC(=O)c1c(NS(C)(=O)=O)sc2c1CCC(C)C2 (centres undefined)	292.2	·	-10.1	i	·	·
N#Cc1c(N)nc(SCc2ccccn2)c(C#N)c1-c1cccs1	325.4	·	7.4	i	i	0.0
COc1ccccc1-c1ccc(C2[C@H]3CNC[C@@H]2N3Cc2nccs2)cc1 (some centres undefined)	·	-1.5	·	·	·	·
CCCCCCSc1ccc(-c2nc3cc(C)ccn3c2NC2CCCCC2)cc1	234.8	-1.8	14.4	i	·	·
